≈ marks a conversion by molar mass, not a printed value.
What was measured:
[1] = target: T1, Serine-protein kinase ATM (Homo sapiens, UniProt Q13315); assay: Inhibition of full length recombinant FLAG-tagged human ATM assessed as decrease in p53 S15 phosphorylation using full length myc-tagged p53 as substrate incubated for 30 mins in presence of ATP by ELISA
Method in brief: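 Buffer was 25 mM HEPES pH 7.5 with MgCl₂, MnCl₂, Brij-35, glycerol, BSA and DTT (0.1% DMSO); reaction ran 30 min at 20 °C and was stopped with 70 mM EDTA. Product captured on anti-myc-coated plates and detected with anti-p53 pS15, HRP secondary and TMB, absorbance at 450 nm.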

[2] = target: T1, Serine-protein kinase ATM; assay: Inhibition of ATM in human U2OS cells assessed as reduction in etoposide-stimulated KAP1 phosphorylation incubated for 60 mins by immunoreactivity assay; format: cell-based
Method in brief: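 U2OS cells plated overnight at 6k cells/well (37 °C, 5% CO₂), then treated with compound titrations (0.3% DMSO) plus 100 μM etoposide for 60 min. Cells fixed in cold methanol and stained for phospho-KAP1 and total KAP1 using IRDye secondaries on a LI-COR Odyssey. IC50 is the mean of at least two experiments.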

[3] = target: T2, Phosphatidylinositol 3-kinase catalytic subunit type 3 (Homo sapiens, UniProt Q8NEB9); assay: Inhibition of full length recombinant GST-tagged human VPS34 expressed in baculovirus expression system using PI/PS as substrate incubated for 60 mins in presence of ATP at Km concentration by luminescence assay
Homo sapiens [4] = organism: Homo sapiens; assay: Selectivity ratio of Ki for full length recombinant GST-tagged VPS34 expressed in baculovirus expression system using PI/PS as substrate incubated for 60 mins in presence of ATP at Km concentration by luminescence assay to Ki for full length recombinant FLAG-tagged human ATM assessed as decrease in p53 S15 phosphorylation using full length myc-tagged p53 as substrate incubated for 30 mins in presence of ATP by ELISA
Method in brief: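 ADP-Glo luminescence read-out. ATM reaction: 0.75 nM enzyme, 25 nM myc-p53, 10 μM ATP, 30 min at 20 °C, p53 S15 phosphorylation by ELISA. Ki values are means of at least two experiments.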

[5] = Kinetic solubility of the compound in pH 7.4 PBS buffer incubated for 2 hrs using orbital shaker by LC-UV mass spectrometry; format: physicochemical; settings: read-out: Kinetic_solubility
Method in brief: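 Shaken on an orbital shaker for 2 h at room temperature, then filtered. Filtrate analysed by LC-UV with MS confirmation, calibrated against 200 μM and 10 μM DMSO dilutions.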

[6] = Effective efflux ratio of apparent permeability across basolateral to apical over apical to basolateral side in MDCK-MDR1 cells assessed as efflux ratio after 1 hr by LC-MS/MS analysis; format: ADME, cell-based, Canis lupus familiaris; settings: dog, mdck-mdr1, 1 h
Method in brief: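 MDCKII MDR1 and wild-type cells seeded at 2 × 10⁵ cells/well in Transwells, cultured 3 days. Test compounds 10 μM in HBSS with 25 mM HEPES pH 7.4, dosed apical or basolateral in duplicate, 1 h at 37 °C. Lucifer yellow monolayer check, wells above 100 nm/s rejected. LC–MS/MS read-out. ER = Papp B>A/A>B. EER = MDR1 ER over wild-type ER.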

[7] = Apparent permeability across apical to basolateral side in MDCK-MDR1 cells after 1 hr by LC-MS/MS analysis; format: ADME, cell-based, Canis lupus familiaris; settings: dog
Method in brief: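 MDCKII-MDR1 and wild-type cells seeded at 2 × 10⁵ cells/well on Transwells and cultured 3 days. Test compound at 10 μM in HBSS with 25 mM HEPES, pH 7.4, added apical or basolateral in duplicate. Lucifer yellow used as integrity check; wells above 100 nm/s rejected. Sampled after 1 h at 37 °C and quantified by LC–MS/MS. Papp taken from the apical-to-basal direction.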

[8] = Intrinsic clearance in C57Bl/6 mouse pooled liver microsomes at 1 uM measured up to 40 mins in presence of NADPH by LC-MS/MS analysis; format: ADME, Microsome; settings: read-out: CLH
Method in brief: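 Reaction started with 1 mM NADPH. Sampled at 0, 5, 10, 20 and 40 min, quenched in acetonitrile with internal standard, and analysed by LC–MS/MS.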

[9] = target: DNA-dependent protein kinase catalytic subunit (Homo sapiens, UniProt P78527); assay: Inhibition of DNA-PK isolated from human HeLa nuclear extract using full length His-tagged p53 as substrate measured after 75 mins in presence of ATP by HTRF assay; format: subcellular, Nucleus
Method in brief: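 Buffer was 50 mM HEPES pH 7.5, 5 mM MgCl₂, 0.01% Brij35, 1 mM DTT and 1 μg/mL sheared calf thymus DNA; reaction ran 75 min at 20 °C. Stopped with d2-anti-6HIS and cryptate anti-phospho-p53 antibodies in KF/EDTA buffer. Read at 665/620 nm after 7 h.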

[10] = target: Serine/threonine-protein kinase ATR (Homo sapiens, UniProt Q13535); assay: Inhibition of ATR in human HT-29 cells assessed as reduction in CHK1 phosphorylation incubated for 4 hrs; format: cell-based
Method in brief: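 HT29 cells seeded at 25k/well overnight, then treated with compound titrations (0.3% DMSO) plus 10 μM gemcitabine for 4 h. Cells fixed in paraformaldehyde, permeabilized with Triton-X, and stained for phospho-Chk1 and total Chk1 using LI-COR IRDye detection. Ratio normalized to DMSO and 30 μM AZ-20 controls. IC50 is the mean of at least two experiments.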

[11] = target: T2, Phosphatidylinositol 3-kinase catalytic subunit type 3; assay: Binding affinity to VPS34 (unknown origin)
Homo sapiens [12] = organism: Homo sapiens; assay: Selectivity ratio of Ki for DNA-PK isolated from human HeLa nuclear extract using full length His-tagged p53 as substrate measured after 75 mins in presence of ATP by HTRF assay to Ki for full length recombinant FLAG-tagged human ATM assessed as decrease in p53 S15 phosphorylation using full length myc-tagged p53 as substrate incubated for 30 mins in presence of ATP by ELISA
Method in brief: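 HTRF detection of p53 S15 phosphorylation. ATM reaction: 0.75 nM enzyme, 25 nM myc-p53, 10 μM ATP, 30 min at 20 °C, anti-myc capture ELISA. Ki values are means of at least two experiments.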

[13] = Clearance in C57Bl/6 mouse at 2 mg/kg, iv administered as single dose; format: ADME, organism-based; settings: in vivo
Method in brief: (§1)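 Male C57BL/6 mice given a slow tail-vein bolus of a 0.4 mg/mL solution in 10:40:50 DMSO/PEG/H₂O, at 2 mg/kg (5 mL/kg) or 0.8 mg/kg (2 mL/kg). Plasma and brain sampled over 8 h, n = 3 per time point, and measured by LC–MS/MS. Noncompartmental analysis on mean concentrations with linear-trapezoidal AUC. Kp is the brain/plasma AUC ratio of total concentrations; Kpuu uses free concentrations, corrected by equilibrium-dialysis plasma and brain binding.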

[14] = Volume of distribution at steady state in C57Bl/6 mouse at 2 mg/kg, iv administered as single dose; format: ADME, organism-based; settings: in vivo, read-out: Vdss; method in brief: as §1
[15] = Half life in C57Bl/6 mouse at 2 mg/kg, iv administered as single dose; format: ADME, organism-based; settings: in vivo; method in brief: as §1
[16] = Brain to plasma permeability coefficient, Kp in C57Bl/6 mouse at 2 mg/kg, iv administered as single dose; format: ADME, organism-based; settings: brain and plasma; method in brief: as §1
[17] = Unbound brain-to-plasma concentration ratio in C57Bl/6 mouse at 2 mg/kg, iv administered as single dose; format: ADME, organism-based; settings: brain and plasma, read-out: K(p,uu,brain); method in brief: as §1
[18] = Bioavailability in C57Bl/6 mouse at 10 mg/kg, po or 2 mg/kg, iv; settings: in vivo
[19] = Aqueous solubility of the compound in pH 7.4; format: physicochemical; settings: buffer
[20] = Clearance in C57Bl/6 mouse at 0.8 mg/kg, iv administered as single dose; format: ADME, organism-based; settings: in vivo; method in brief: as §1
[21] = Volume of distribution at steady state in C57Bl/6 mouse at 0.8 mg/kg, iv administered as single dose; format: ADME, organism-based; settings: in vivo, read-out: Vdss; method in brief: as §1
[22] = Half life in C57Bl/6 mouse at 0.8 mg/kg, iv administered as single dose; format: ADME, organism-based; settings: in vivo; method in brief: as §1
[23] = Brain to plasma permeability coefficient, Kp in C57Bl/6 mouse at 0.8 mg/kg, iv administered as single dose; format: ADME, organism-based; settings: brain and plasma; method in brief: as §1
[24] = Unbound brain-to-plasma concentration ratio in C57Bl/6 mouse at 0.8 mg/kg, iv administered as single dose; format: ADME, organism-based; settings: brain and plasma, read-out: K(p,uu,brain); method in brief: as §1
[25] = Bioavailability in C57Bl/6 mouse at 10 mg/kg, po or 0.8 mg/kg, iv; format: ADME, organism-based; settings: in vivo
Method in brief: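 An IV reference dose of 0.8 mg/kg was given. Plasma measured by LC–MS/MS, n = 3 per time point. %F calculated as dose-normalized PO AUCinf divided by dose-normalized IV AUCinf.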

[26] = target: Serine/threonine-protein kinase mTOR (Homo sapiens, UniProt P42345); assay: Binding affinity to mTOR (unknown origin)

Serine/threonine-protein kinase ATR, sequence (Q13535 whole entry): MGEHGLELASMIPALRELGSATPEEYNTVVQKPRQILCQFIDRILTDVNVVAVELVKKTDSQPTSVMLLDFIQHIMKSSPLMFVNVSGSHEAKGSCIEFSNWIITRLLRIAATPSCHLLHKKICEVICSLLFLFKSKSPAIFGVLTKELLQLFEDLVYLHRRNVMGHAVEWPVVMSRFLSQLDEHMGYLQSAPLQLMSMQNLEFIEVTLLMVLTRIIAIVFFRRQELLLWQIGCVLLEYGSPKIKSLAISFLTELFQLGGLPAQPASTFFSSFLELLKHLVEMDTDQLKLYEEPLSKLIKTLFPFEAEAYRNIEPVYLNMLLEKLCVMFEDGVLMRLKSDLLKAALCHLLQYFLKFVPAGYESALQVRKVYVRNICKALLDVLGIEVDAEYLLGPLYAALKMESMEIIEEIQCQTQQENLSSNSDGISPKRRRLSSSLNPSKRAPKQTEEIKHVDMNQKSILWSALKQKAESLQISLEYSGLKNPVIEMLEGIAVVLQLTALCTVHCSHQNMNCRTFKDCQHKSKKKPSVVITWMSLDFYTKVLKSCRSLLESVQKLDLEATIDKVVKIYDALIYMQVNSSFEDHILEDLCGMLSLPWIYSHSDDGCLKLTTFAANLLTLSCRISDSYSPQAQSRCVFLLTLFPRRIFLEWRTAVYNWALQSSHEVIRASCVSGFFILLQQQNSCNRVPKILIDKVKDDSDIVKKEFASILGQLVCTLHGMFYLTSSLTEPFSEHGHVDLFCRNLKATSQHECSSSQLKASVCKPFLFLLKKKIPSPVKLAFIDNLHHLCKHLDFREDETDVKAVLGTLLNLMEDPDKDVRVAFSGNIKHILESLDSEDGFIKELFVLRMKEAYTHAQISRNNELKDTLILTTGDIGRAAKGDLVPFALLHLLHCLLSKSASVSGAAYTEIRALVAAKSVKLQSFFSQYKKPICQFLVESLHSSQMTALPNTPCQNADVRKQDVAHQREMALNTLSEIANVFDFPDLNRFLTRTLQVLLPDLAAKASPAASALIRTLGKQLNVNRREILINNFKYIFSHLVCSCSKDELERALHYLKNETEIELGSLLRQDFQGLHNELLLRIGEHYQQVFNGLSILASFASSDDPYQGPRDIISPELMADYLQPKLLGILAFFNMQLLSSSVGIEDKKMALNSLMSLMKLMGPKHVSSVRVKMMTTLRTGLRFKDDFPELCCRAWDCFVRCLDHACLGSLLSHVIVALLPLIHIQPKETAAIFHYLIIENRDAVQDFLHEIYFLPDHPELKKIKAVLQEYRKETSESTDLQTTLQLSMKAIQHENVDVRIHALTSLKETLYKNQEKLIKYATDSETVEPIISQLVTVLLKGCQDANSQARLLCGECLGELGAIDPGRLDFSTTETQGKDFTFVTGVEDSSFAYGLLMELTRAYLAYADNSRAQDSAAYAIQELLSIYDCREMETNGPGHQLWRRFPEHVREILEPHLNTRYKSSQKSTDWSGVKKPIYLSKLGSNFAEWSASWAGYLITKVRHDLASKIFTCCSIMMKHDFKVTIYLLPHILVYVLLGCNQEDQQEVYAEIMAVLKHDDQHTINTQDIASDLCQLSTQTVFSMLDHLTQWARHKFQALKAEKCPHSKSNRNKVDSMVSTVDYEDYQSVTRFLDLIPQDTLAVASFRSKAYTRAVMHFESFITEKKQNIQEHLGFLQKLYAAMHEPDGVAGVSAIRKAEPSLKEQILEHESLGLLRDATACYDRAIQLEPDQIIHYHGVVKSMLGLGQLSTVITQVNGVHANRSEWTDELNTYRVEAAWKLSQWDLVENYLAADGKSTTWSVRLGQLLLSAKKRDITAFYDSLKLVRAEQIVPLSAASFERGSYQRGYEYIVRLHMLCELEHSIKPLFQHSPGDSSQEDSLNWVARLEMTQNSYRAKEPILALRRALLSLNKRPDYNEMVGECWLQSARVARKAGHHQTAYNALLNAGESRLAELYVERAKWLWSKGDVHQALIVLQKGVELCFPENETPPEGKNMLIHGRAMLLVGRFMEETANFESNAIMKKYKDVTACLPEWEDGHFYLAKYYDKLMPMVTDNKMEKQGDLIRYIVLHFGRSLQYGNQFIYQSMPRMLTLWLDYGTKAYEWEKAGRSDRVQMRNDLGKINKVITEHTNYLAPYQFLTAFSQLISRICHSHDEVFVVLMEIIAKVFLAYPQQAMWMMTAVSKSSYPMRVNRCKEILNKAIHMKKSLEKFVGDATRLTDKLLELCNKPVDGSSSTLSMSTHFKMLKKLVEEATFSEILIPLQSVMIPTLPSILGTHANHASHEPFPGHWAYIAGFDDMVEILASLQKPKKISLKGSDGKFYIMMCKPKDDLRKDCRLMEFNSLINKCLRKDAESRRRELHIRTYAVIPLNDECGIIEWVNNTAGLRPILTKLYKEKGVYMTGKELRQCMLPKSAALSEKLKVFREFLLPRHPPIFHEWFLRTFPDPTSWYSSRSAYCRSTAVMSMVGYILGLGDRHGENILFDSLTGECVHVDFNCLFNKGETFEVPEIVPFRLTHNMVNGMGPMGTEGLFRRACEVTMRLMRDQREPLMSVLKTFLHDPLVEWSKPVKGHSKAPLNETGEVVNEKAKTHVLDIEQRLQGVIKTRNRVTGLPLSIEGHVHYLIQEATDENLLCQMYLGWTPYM
T2 sequence (Q8NEB9 whole entry): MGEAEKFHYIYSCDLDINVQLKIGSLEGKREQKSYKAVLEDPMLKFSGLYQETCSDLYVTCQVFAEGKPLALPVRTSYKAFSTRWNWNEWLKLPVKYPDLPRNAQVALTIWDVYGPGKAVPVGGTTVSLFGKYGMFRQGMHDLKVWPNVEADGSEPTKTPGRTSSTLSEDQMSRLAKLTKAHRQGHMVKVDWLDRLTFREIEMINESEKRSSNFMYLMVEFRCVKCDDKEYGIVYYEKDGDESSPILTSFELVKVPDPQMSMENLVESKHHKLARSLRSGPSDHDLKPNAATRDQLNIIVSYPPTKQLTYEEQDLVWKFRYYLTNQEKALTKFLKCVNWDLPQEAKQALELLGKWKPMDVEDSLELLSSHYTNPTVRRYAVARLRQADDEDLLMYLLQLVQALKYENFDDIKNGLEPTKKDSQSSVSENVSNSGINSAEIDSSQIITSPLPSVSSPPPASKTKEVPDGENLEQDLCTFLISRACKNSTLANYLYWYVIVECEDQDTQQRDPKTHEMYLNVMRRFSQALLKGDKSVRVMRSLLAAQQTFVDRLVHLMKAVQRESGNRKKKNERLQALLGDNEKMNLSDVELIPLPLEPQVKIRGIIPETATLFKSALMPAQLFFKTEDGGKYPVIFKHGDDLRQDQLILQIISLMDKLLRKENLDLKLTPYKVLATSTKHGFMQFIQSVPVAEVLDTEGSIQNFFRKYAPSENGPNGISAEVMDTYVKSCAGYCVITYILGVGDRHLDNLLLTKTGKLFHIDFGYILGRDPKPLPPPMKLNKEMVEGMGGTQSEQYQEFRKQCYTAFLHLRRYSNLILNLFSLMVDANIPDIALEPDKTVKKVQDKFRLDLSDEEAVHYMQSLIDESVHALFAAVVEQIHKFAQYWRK

Ki [1] [nM] | IC50 [2] [nM] | Ki [3] [nM] | Ratio Ki (Homo sapiens [4]) | solubility kinetic at 2 h [5] [µg/mL] | Ratio [6] | Papp A→B at 1 h [7] [×10⁻⁶ cm/s] | CLint scaled at 1 µM [8] [mL/min/kg] | Ki [9] [nM] | IC50 [10] [nM] | SMILES | other results
1 | 500 | 16 | 16 | 34 (≈ 99.9 µM) | 4.5 | 77.5 | 261 | – | – | Oc1cc(N2CCOCC2)nc(N2CCC[C@@H]2Cc2ccccc2)n1 | –
3 | 1300 | 110 | 43 | > 71 | 7.2 | 51.8 | < 65 | – | – | O=c1cc(N2CCOCC2)cc(N2CC[C@@H](F)[C@@H]2Cc2ccccc2)[nH]1 | –
– | – | 750 | – | 23 (≈ 62.9 µM) | – | – | – | 7 | 13000 | C[C@@H]1CN(c2cc(N3C[C@@H]4C[C@@H]4[C@@H]3Cc3ccccc3)[nH]c(=O)c2)CCO1 | –
23 | 3500 | – | – | 72 (≈ 195 µM) | 12 | 31.9 | < 65 | – | – | CO[C@@H]1CCN(c2cc(N3CCOCC3)cc(=O)[nH]2)[C@H]1Cc1ccccc1 | –
6 | – | 9 | 1 | > 68 | 4.8 | 59.9 | 115 | – | – | O=c1cc(N2CCOCC2)cc(N2CCC[C@@H]2Cc2ccccc2)[nH]1 | –
– | – | 170 | – | 59 (≈ 167 µM) | – | – | – | – | 8000 | O=c1cc(N2CCOCC2)cc(N2CCCC[C@@H]2Cc2ccccc2)[nH]1 | –
1 | 230 | 50 | 50 | > 58 | 4.3 | 55.6 | 69 | 180 | > 30000 | O=c1cc(N2CCOCC2)cc(N2CCCCC[C@@H]2Cc2ccccc2)[nH]1 | Kd [11]: 11000 nM; Ratio Ki (Homo sapiens [12]): 180; clearance [13]: 35 mL/min/kg; Vd [14]: 3.4 L/kg; half-life [15]: 1.6 h; Kp [16]: 0.41; Kp uu [17]: 0.18; bioavailability [18]: 68%
– | – | – | – | 11 (≈ 27 µM) | – | – | – | – | – | COc1ccc2c(c1)Cc1cccc(-c3cc(=O)cc(N4CCOCC4)o3)c1S2 | solubility [19]: 1 µg/mL (≈ 2.45 µM)
0.1 | 200 | 8 | 80 | 48 (≈ 130 µM) | 3.1 | 58.1 | 287 | – | – | O=c1cc(N2CCOCC2)nc(N2CCCCC[C@@H]2Cc2ccccc2)[nH]1 | –
0.4 | 90 | 6 | 15 | 33 (≈ 93.1 µM) | – | – | – | 110 | 5500 | C[C@@H]1CCN(c2nc(N3CCOCC3)cc(=O)[nH]2)[C@H]1Cc1ccccc1 | Ratio Ki (Homo sapiens [12]): 275; clearance [20]: 115 mL/min/kg; Vd [21]: 11 L/kg; half-life [22]: 0.75 h; Kp [23]: 1; Kp uu [24]: 0.47; bioavailability [25]: 78%
6 | – | 39 | 6.5 | 65 (≈ 173 µM) | 2.6 | 75.2 | < 65 | – | – | O=c1cc(N2CCOCC2)cc(N2CCC(F)(F)[C@@H]2Cc2ccccc2)[nH]1 | –

SMILES | Ki [1] [nM] | IC50 [2] [nM] | Ki [3] [nM] | Ratio Ki (Homo sapiens [4]) | solubility kinetic at 2 h [5] [µg/mL] | Ratio [6] | Papp A→B at 1 h [7] [×10⁻⁶ cm/s] | CLint scaled at 1 µM [8] [mL/min/kg] | Ki [9] [nM] | IC50 [10] [nM] | other results
O=c1cc(N2CCOCC2)cc(N2C[C@@H]3C[C@@H]3[C@@H]2Cc2ccccc2)[nH]1 | 0.3 | 150 | 4 | 13 | 52 (≈ 148 µM) | 2.9 | 81.2 | 177 | – | – | –
O=c1cc(N2CCOCC2)cc(N2C[C@H]3C[C@H]3[C@@H]2Cc2ccccc2)[nH]1 | 2 | – | 98 | 49 | 59 (≈ 168 µM) | 6.7 | 65.7 | < 75 | 160 | > 30000 | Ratio Ki (Homo sapiens [12]): 80; Kd [26]: 4600 nM; clearance [13]: 33.3 mL/min/kg; Vd [14]: 4.7 L/kg; half-life [15]: 2.4 h; Kp [16]: 0.23; Kp uu [17]: 0.12

— ChEMBL document CHEMBL4823251, “Structure-Based Exploration of Selectivity for ATM Inhibitors in Huntington's Disease” (J Med Chem, 2021)
